According to the EternaBench riboswitch data:

System: MS2 coat protein
Experiment: apparent Kd, MS2 coat protein; higher = weaker binding; RNA-MaP array; FMN 200 µM where present
Procedure, shortened: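 Designs were transcribed by stalled E. coli RNA polymerase on Illumina sequencing-chip clusters. They were titrated with SNAP-549-labelled MS2 coat protein from 0.7 or 1.5 nM, doubling to 3 µM, in 100 mM Tris-HCl pH 7.5, 80 mM KCl, 4 mM MgCl2, BSA, DTT, yeast tRNA and Tween-20, without and then with constant ligand. The apparent Kd is the median of filtered per-cluster fits after normalisation of green signal to red-channel RNA signal and control-cluster median Fmax.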

[1] = designed as: OFF switch for flavin mononucleotide, no ligand
[2] = ligand present: flavin mononucleotide, designed as: OFF switch for flavin mononucleotide
[3] = designed as: ON switch for flavin mononucleotide, no ligand
[4] = ligand present: flavin mononucleotide, designed as: ON switch for flavin mononucleotide

| Sequence | apparent Kd [1] [nM] | apparent Kd [2] [nM] | apparent Kd [3] [nM] | apparent Kd [4] [nM] |
| --- | --- | --- | --- | --- |
| GCAGCAUAUGCAGGAUAUCAGCACGUGUAGUGCUGAGAAGGGCACAUGAGGAUCACCCAUGUGAUCAAUUAAUAUUUAUGCUGC | 7.98 | 24.8 | – | – |
| CGUCGAUACCAGAAGGACAUGAGGAUCACCCAUGUAGGAUAUGGGUGACCGGGAUAGUGGACACAGCGCCCGGGCACAUGCGAC | – | – | 13.6 | 8.19 |
| GUGGUCAGACAUGAGGAUCACCCAUGUGGAAUAAAUAAGGAGAAGGAUAUUCAAUAUAGGAUAUAGAAGAAGGUCUGGUUGGUG | – | – | 73.7 | 82.7 |
| CAUGACAAAGGAUAUACAUGAGGAUCACCCAUGUGGUCAUGGAAGUACGUGUUCUCACGUAGAAGGUUGCAGGG | 12.8 | 24.9 | – | – |
| AUAAGCUCGUCAGGAUAUACGUCACUGCUUCGGCAGUGAGGUAUGAUCACAUGAGGAUCACCCAUGUAGAAGGGACGAGCUUAU | 5.63 | 8.57 | – | – |
| AAUGGUGGAGGAUAUACAUGAGGAUCACCCAUGUAAAUCACACAUGUGGUCAACGCAUGUAGAAGGCCACUAAA | 62.5 | 104 | – | – |
| UGGUACUAGGGAGGAUAUGGGAAGAGACAUGAGGAUCACCCAUGUUUAAGAAUGCCGAGAGGCAACUAGAAGGCCCUAGUACCU | – | – | 38.8 | 7.42 |
| UACCUAUUUAUGGUAUUUCAAUAUGAGGAUAUCAUUUAUUUAUACAUGAGGAUCACCCAUGUUACUGAGAAGGCAUAUUUAAUA | – | – | 11.4 | 6.01 |
| AAUAAACAUGAGGAUCACCCAUGUCAGGAUAUCCAUUUGUUUUUGUUGGUUUUUUUUUGGAGAAGGGACGCUUA | 87.3 | 63 | – | – |
| AGUUACAGGAUAGGAUAUGGCGUGACAUGGCUGCCAGAAGGAUCCUCGGGAACAUGAGGAUCACCCAUGUGACCGUGUCGAGUC | – | – | 126 | 170 |
| UUGGACGUCGUAGGAUAUGUAGGAUAUUCCUACAUGAGGAUCACCCAUGUUGACAUGGAAGAAGCACAGAAGGACGAUGUCCAU | – | – | 150 | 6.6 |
| AAAAAAAGAGGAUAUACAUGAGAAAAAAAAAUGUAAAAAAAACAUGAGGAUCACCCAUGUAGAAGGCUUAAAAA | 34.6 | 45.4 | – | – |
| UAAAUGUGAGGAUAUUCGAUGAACUCGGAGACGAGUUUAUCGGAGAAGGCACAUGAGGAUCACCCAUGUUCCUU | 22.3 | 225 | – | – |
| UACAUGUGAGGAUAUGUACGAGGCCCUGACGGGUCUCGCAGGCAGAAGGCACAUGAGGAUCACCCAUGUGACCG | 24.7 | 96.6 | – | – |
| AGAAAACAUGAGGAUCACCCAUGUGAGGAUAUCGAUGUCCAAGUCCGGGUGCGGGACUCGAGAAGGCACUUGGG | 55.9 | 55 | – | – |
| ACAUGGUAGUAGAAGGGUAUUACUUUAGAUACAACCAUUUGUAUUGUUUAUACAGGAUAUGCUUACAUGAGGAUCACCCAUGUU | 11.3 | 11.1 | – | – |
| AUACUCAUGUAAGGAUAUGCAGCCGAACCGGCUGCAGAAGGUACUAUAAUACAUGAGGAUCACCCAUGUCAAAAUAAAAUAGUU | – | – | 52 | 21.5 |
| ACGUUAAUUCGAGGAUAUCGGUGAUAUAUAUUACGAGAAGGCGAUAAUUGUGAUAAACUUAUAGACAUGAGGAUCACCCAUGUA | – | – | 42.1 | 38.2 |
| GCUGGUCGAGGAUAUGCAAUCGUGCUUCGGCACGUAAGGUCACAUGAGGAUCACCCAUGUAGAAGGUGACCAGC | 17.1 | 23.3 | – | – |
| UUGUGCUUAGAGAAGGUUCAAACUACAUAUUGCGCACAUGAGGAUCACCCAUGUUGGUGAAUAAGAAAGGAUAUUUGACUGUGC | 487 | 360 | – | – |
| UUAUUUUUACAGAAGGUUUAAUAAUAUAUAUGAGAAGGAUAUGUAACAUGAGGAUCACCCAUGUUUCACCCAUAUGAGGAUCAU | 8.2 | 7.27 | – | – |
| UGAUCUAUGUAGAAGGCCCAUAUCUGUAUUUAGGGAGGAUAUACAUGAGGAUCACCCAUGUGUAGAGCUGGUGGACUGGUCAGC | 87.8 | 183 | – | – |
| CGGGCAAUGUCCGAGACAUGAGGAUCACCCAUGUUAGCAGCACAGGAUAUCAUGUUUUGUAAAGGUGAGAAGGGUGAUUGCAUC | – | – | 273 | 139 |
| GGAGAACACAUUAACAUGAGGAUCACCCAUGUCAAAAGACAUGAGGAUAUGGAUCCGAAAAGGAUCCAGAAGGCAUGGUGCUCC | – | – | 511 | 26.5 |

| Sequence | apparent Kd [1] [nM] | apparent Kd [2] [nM] | apparent Kd [3] [nM] | apparent Kd [4] [nM] |
| --- | --- | --- | --- | --- |
| GGGUGGCGUAGAGGAUAUGUGGUACAUGAGGAUCACCCAUGUGCAUAUGAUGUUCGUGUUUAUGUAUAGAAGGCUACGUCGCUA | – | – | 12.5 | 12.3 |
| GCCAUCACAUGAGGAUAUGCUCCCGUUUCGGGAGCAGAAGGCGUGUCAUAAGACAUGAGGAUCACCCAUGUAGCUAAGAUGGCA | – | – | 321 | 12.6 |
| UUCCGCGUUGUAAGGAUAUCUAAUUCUUAUGAAAUAGAGAAGGUACAUGAGGAUCACCCAUGUACUUGGGACUA | 18.7 | 22.4 | – | – |
| GACUUGUUAGGAUAUCUUACUUUUGCAUCAUAGUAACCAUUGGAGAAGGGACAUGAGGAUCACCCAUGUUUGGA | 32.9 | 28.9 | – | – |
| UUUAUGAAGCUUCGUCAAUACAGUUAGGAUAUGAGAGACAUGAGGAUCACCCAUGUGCAUGUUGAUUAGAAGGAACAACUAUCU | 17.6 | 15.1 | – | – |
| GUGUGAUUAAGAGGAUAUAUACAACAUGAGGAUCACCCAUGUACCCGUGUAGUAGAAGGUUUGUUUUUAUAUAAUAUUAUAUUU | – | – | 26.5 | 21.9 |
| CUCCGCGCUGUCAGGAUAUCCAGGGCCUACCGGCCGGAGAAGGGACAUGAGGAUCACCCAUGUUCGGGUUAGCA | 15.7 | 17.6 | – | – |
| UUACGUCCCGUUUACAUGAGGAUCACCCAUGUCGAAAGAGCGGAGGAUAUGCUACCUAGUUGGUAGCAGAAGGCUGCAACGUCG | – | – | 35.2 | 46.5 |
| UGGUACAUCGGAGGAUAUCAUGUGUAAACAUGAGGAUCACCCAUGUCGUACGAGAGUACGGAGAUUGAGAAGGCCGAUGUACCU | – | – | 88.7 | 16.5 |
| AAGGUACGAGGAUAUACAUAGAUACAGAUACAUGUGGAUGUACAUGAGGAUCACCCAUGUAGAAGGCGUAUAUA | 300 | 318 | – | – |
| AGUCUGCUAGGAUAUACAUGAGGAUCACCCAUGUCUAUCAAAAGACUAUUAACCUGGUGUAGAAGGAGCUUGUA | 11.1 | 12.5 | – | – |
| ACAUGAGGAUCACCCAUGUUAUCCGGGACUUCAAUUGUUUCUAGAAGGCUGUUUACUUGUUAGUCAGAGGAUAUAGAAUCAAAU | 10.7 | 11.4 | – | – |
| AUACCACGAGGAUAUCGUCUCUCCCACAUGAGGAUCACCCAUGUUAUCCAUGUUUCGUUUCGAGAAGGCGUGGGUU | 83.2 | 70.2 | – | – |
| AAGGAUCGCACAGGAUAUCAUACAUGAGGAUCACCCAUGUCAGAAAACAAAUGAGAAGGGUGCGCAUUAAUUGCUUGUGAAGAA | – | – | 17.9 | 4.65 |
| UCCUUGGAAGGAUAUCGAUAGGCUUACAUGAGGAUCACCCAUGUUGGGAUGUCUUUCUGUCGAGAAGGUUCGUUUU | 19.7 | 21.4 | – | – |
| UUUGUCAUCGAGAAGGCCUCAACAUGAGGAUCACCCAUGUUGUAAUAUGGGAGGAUAUCGAUGAUACAGCUACGUUUCGUAAAA | – | – | 20 | 5.58 |
| AAACCUUCUGAGGAUAUCUGAGGCCCUGCGCUUAGAGAAGGUAGUACAUGAGGAUCACCCAUGUCCGCGCUGGG | 16.3 | 17.9 | – | – |
| AUUAUACAUGAGGAUCACCCAUGUAAUUAAUUAAUUAAGAUCAAGGAUAUCAGCUCGAAUAGAGCUGAGAAGGUGAUCACAUGU | – | – | 330 | 287 |
| GCGUGGUUCUAGAAGGUGCUAGCGAUAAGCUAGCAAGGAUAUAGACAUGAGGAUCACCCAUGUCUUAAUGAAAUGGACACACGC | 5.3 | 4.85 | – | – |
| AUAAUGUAAGGAUAUAUGAAUCACGGUGAUACACCGUGAAGAUAGAAGGUACAUGAGGAUCACCCAUGUAGGGC | 50.5 | 220 | – | – |
| GCAGGACAUGAGGAUCACCCAUGUCUCAAAUAUUGAGGAUAUGGACACGGUAUAUCCGAACCAGAAGGCAACCUGC | – | – | 48.6 | 39.8 |
| AUCAAGUGAGGAUAUGAUAAUACAACAAACAAACAUCUACAUCAGAAGGCACAUGAGGAUCACCCAUGUUAAUC | 22.7 | 27.1 | – | – |
| UGGCCGGAGACAGGAUAUGUGACUGCAUAGUGCACAGAAGGGUCUACAUGAGGAUCACCCAUGUCACCGAACGCCAAACCACAA | – | – | 574 | 26.1 |
| ACAUAGUUAGGAUAUGCUGCUCGUCACUUGCGUGAUGAGUAGCAGAAGGAACAUGAGGAUCACCCAUGUAAAAA | 28.3 | 25.5 | – | – |
